Results taken from ChEMBL document CHEMBL2417481, “Regioselective synthesis of 6-substituted-2-amino-5-bromo-4(3H)-pyrimidinones and evaluation of their antiviral activity” (Eur J Med Chem, 2013).

How the values were obtained:
[1] = test system: Human respirovirus 3; assay: Antiviral activity against Parainfluenza virus 3 infected in african green monkey Vero cells assessed as reduction in virus-induced cytopathogenicity; assay type: functional, organism-based; settings: Human respirovirus 3, Vero
Method in brief: (§1)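 Confluent Vero monolayers in 96-well plates were inoculated with 100 CCID50 of virus together with varying compound concentrations. Cytopathicity was scored once it was complete in untreated virus-infected control cultures.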

[2] = test system: Respiratory syncytial virus; assay: Antiviral activity against Respiratory syncytial virus Long infected in human HeLa cells assessed as reduction in virus-induced cytopathogenicity; assay type: functional, organism-based
Method in brief: (§2)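 Confluent cell monolayers (Vero, HeLa, HEL or MDCK, as named in each line) were infected with 100 CCID50 of virus while exposed to a range of compound concentrations. Cytopathicity was scored once it was complete in untreated infected controls.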

[3] = test system: Punta Toro virus; assay: Antiviral activity against Punta Toro virus infected in african green monkey Vero cells assessed as reduction in virus-induced cytopathogenicity; assay type: functional, organism-based; method in brief: as §2
[4] = Cytotoxicity against african green monkey Vero cells assessed as morphological changes; assay type: cell-based; settings: chlorocebus sabaeus
[5] = test system: Sindbis virus; assay: Antiviral activity against Sindbis virus infected in african green monkey Vero cells assessed as reduction in virus-induced cytopathogenicity; assay type: functional, organism-based; method in brief: as §2
[6] = test system: Coxsackievirus B4; assay: Antiviral activity against Coxsackievirus B4 infected in african green monkey Vero cells assessed as reduction in virus-induced cytopathogenicity; assay type: functional, organism-based; settings: Enterovirus B; method in brief: as §2
[7] = Cytotoxicity against human HeLa cells assessed as morphological changes; assay type: cell-based
[8] = test system: Vesicular stomatitis virus; assay: Antiviral activity against Vesicular stomatitis virus infected in human HeLa cells assessed as reduction in virus-induced cytopathogenicity; assay type: functional, organism-based; method in brief: as §2
[9] = test system: Coxsackievirus B4; assay: Antiviral activity against Coxsackievirus B4 infected in human HeLa cells assessed as reduction in virus-induced cytopathogenicity; assay type: functional, organism-based; settings: Enterovirus B; method in brief: as §2
[10] = test system: Mammalian orthoreovirus 1; assay: Antiviral activity against Reovirus-1 infected in african green monkey Vero cells assessed as reduction in virus-induced cytopathogenicity; assay type: functional, organism-based; settings: Mammalian orthoreovirus 1, Vero; method in brief: as §1
[11] = Cytotoxicity against human HEL cells assessed as morphological changes; assay type: cell-based
[12] = test system: Vesicular stomatitis virus; assay: Antiviral activity against Vesicular stomatitis virus infected in human HEL cells assessed as reduction in virus-induced cytopathogenicity; assay type: functional, organism-based; method in brief: as §2
[13] = test system: Influenza A virus; assay: Antiviral activity against Influenza A virus H1N1 infected in MDCK cells assessed as reduction in virus-induced cytopathogenicity; assay type: functional, organism-based; method in brief: as §2
[14] = test system: Influenza B virus; assay: Antiviral activity against Influenza B virus infected in MDCK cells assessed as reduction in virus-induced cytopathogenicity; assay type: functional, organism-based; method in brief: as §2
[15] = test system: Influenza A virus; assay: Antiviral activity against Influenza A virus […] infected in MDCK cells assessed as reduction in virus-induced cytopathogenicity; assay type: functional, organism-based; method in brief: as §2
[16] = Cytotoxicity against MDCK cells assessed as morphological changes; assay type: cell-based, Canis lupus familiaris; settings: dog
[17] = test system: Human alphaherpesvirus 3; assay: Antiviral activity against thymidine kinase negative Varicella-zoster virus 07-1 infected in human HEL cells assessed as reduction in the virus plaque formation; assay type: functional, organism-based; settings: Human alphaherpesvirus 3, 07-1, HEL
Method in brief: (§3)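 Confluent HEL fibroblast cultures received 20 PFU of VZV together with varying compound concentrations. Plaque formation was read when it reached completion in untreated virus controls.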

[18] = test system: Human alphaherpesvirus 3; assay: Antiviral activity against thymidine kinase positive Varicella-zoster virus OKA infected in human HEL cells assessed as reduction in virus plaque formation; assay type: functional, cell-based, Human herpesvirus 3 strain Oka vaccine; settings: Human alphaherpesvirus 3, OKA; method in brief: as §3
[19] = test system: Human alphaherpesvirus 1; assay: Antiviral activity against Herpes simplex virus-1 KOS infected in human HEL cells assessed as reduction in virus-induced cytopathogenicity; assay type: functional, organism-based; settings: Human alphaherpesvirus 1, KOS; method in brief: as §2
[20] = test system: Human alphaherpesvirus 1; assay: Antiviral activity against thymidine kinase negative […] Herpes simplex virus-1 KOS infected in human HEL cells assessed as reduction in virus-induced cytopathogenicity; assay type: functional, organism-based; settings: Human alphaherpesvirus 1, KOS; method in brief: as §2
[21] = test system: Cytomegalovirus; assay: Antiviral activity against Cytomegalovirus Davis infected in human HEL cells assessed as reduction in virus plaque formation; assay type: functional, organism-based; settings: Human betaherpesvirus 5, Davis
Method in brief: (§4)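 Confluent HEL fibroblasts were inoculated with 100 PFU of CMV at graded compound concentrations. Plaques were counted once formation was complete in untreated infected controls.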

[22] = test system: Cytomegalovirus; assay: Antiviral activity against Cytomegalovirus AD-169 infected in human HEL cells assessed as reduction in virus plaque formation; assay type: functional, organism-based; settings: Human betaherpesvirus 5, AD-169, HEL; method in brief: as §4
[23] = test system: Felid alphaherpesvirus 1; assay: Antiviral activity against Feline Herpes virus infected in cat CRFK cells assessed as inhibition of virus-induced cytopathic effect by MTS assay; assay type: functional, organism-based; settings: Felid alphaherpesvirus 1, CRFK
[24] = test system: Feline coronavirus; assay: Antiviral activity against Feline coronavirus infected in cat CRFK cells assessed as inhibition of virus-induced cytopathic effect by MTS assay; assay type: functional, organism-based; settings: Alphacoronavirus 1, CRFK
[25] = test system: Human alphaherpesvirus 2; assay: Antiviral activity against Herpes simplex virus-2 G infected in human HEL cells assessed as reduction in virus-induced cytopathogenicity; assay type: functional, organism-based; settings: Human alphaherpesvirus 2, strain G; method in brief: as §2
[26] = Cytotoxicity against cat CRFK cells assessed as cell viability by MTS assay; assay type: cell-based, Felis catus

With Nc1ncnc2c1ncn2C[C@H](O)CO [(S)-DHPA] the EC50 [1] was > 250 µM, the EC50 [2] was > 250 µM and the EC50 [3] was > 250 µM. The MCC [4] was > 250 µM, the EC50 [5] was > 250 µM and the EC50 [6] was > 250 µM. The MCC [7] was > 250 µM, the EC50 [8] was > 250 µM and the EC50 [9] was > 250 µM. For the same compound, the EC50 [10] was > 250 µM.
In the case of Nc1nc2c(ncn2COCCO)c(=O)[nH]1 [ACYCLOVIR], the MCC [11] is reported as > 250 µM and the EC50 [12] is reported as > 250 µM.
For NC12CC3CC(CC(C3)C1)C2 [AMANTADINE], the EC50 [13] was 140 µM, the EC50 [14] was > 200 µM and the EC50 [15] was 0.8 µM. The MCC [16] was > 200 µM.
For O=c1[nH]c(=O)n([C@H]2C[C@H](O)[C@@H](CO)O2)cc1/C=C/Br [BRIVUDINE], the EC50 [17] was 33 µM, the EC50 [18] was 0.02 µM and the MCC [11] was > 250 µM. For the same compound, the EC50 [19] was 0.4 µM, the EC50 [20] was > 250 µM and the EC50 [12] was > 250 µM.
For Nc1ccn(C[C@@H](CO)OCP(=O)(O)O)c(=O)n1 [CIDOFOVIR], the EC50 [21] was 0.51 µM, the EC50 [22] was 3.1 µM and the MCC [11] was > 250 µM. The EC50 [12] was > 250 µM.
For Nc1nc2c(ncn2COC(CO)CO)c(=O)[nH]1 [GANCICLOVIR], the EC50 [23] was 0.9 µM, the EC50 [24] was > 100 µM and the EC50 [21] was 0.38 µM. For the same compound, the EC50 [22] was 3.1 µM, the EC50 [25] was 0.9 µM and the MCC [11] was > 100 µM. For the same compound, the MCC [7] was > 100 µM, the MCC [26] was > 100 µM and the EC50 [19] was > 100 µM.
NC(=O)c1ncn([C@@H]2O[C@H](CO)[C@@H](O)[C@H]2O)n1 [RIBAVIRIN] showed an EC50 [2] of 5 µM, an EC50 [3] of 112 µM and an EC50 [13] of 9.6 µM. The EC50 [14] was 8.3 µM, the MCC [4] was > 250 µM and the EC50 [15] was 7.2 µM. The EC50 [5] was > 250 µM, the MCC [16] was > 100 µM and the EC50 [6] was > 250 µM. For the same compound, the MCC [7] was > 250 µM, the EC50 [9] was 22 µM and the EC50 [10] was > 250 µM.
For CC(N)C12CC3CC(CC(C3)C1)C2 (centres undefined) [RIMANTADINE], the EC50 [14] was > 200 µM and the MCC [16] was > 200 µM.
